Laboratory results taken from article PMC2233905 (The Journal of General Physiology, 2004).

How the values were obtained:
[1] = tested on: outward currents of ventricular cardiomyocytes; conditions: concentrations <10 μM; ref Berul and Morad, 1995; cited from earlier work
hEag1 channels [2] = molecular target: T1, hEag1 channels (Homo sapiens, UniProt O95259); test: Inside-out patch recordings of hEag1 currents; type: cell-based; conditions: for rate of block: inside-out, 500 nM astemizole
T1 sequence (O95259 1-989): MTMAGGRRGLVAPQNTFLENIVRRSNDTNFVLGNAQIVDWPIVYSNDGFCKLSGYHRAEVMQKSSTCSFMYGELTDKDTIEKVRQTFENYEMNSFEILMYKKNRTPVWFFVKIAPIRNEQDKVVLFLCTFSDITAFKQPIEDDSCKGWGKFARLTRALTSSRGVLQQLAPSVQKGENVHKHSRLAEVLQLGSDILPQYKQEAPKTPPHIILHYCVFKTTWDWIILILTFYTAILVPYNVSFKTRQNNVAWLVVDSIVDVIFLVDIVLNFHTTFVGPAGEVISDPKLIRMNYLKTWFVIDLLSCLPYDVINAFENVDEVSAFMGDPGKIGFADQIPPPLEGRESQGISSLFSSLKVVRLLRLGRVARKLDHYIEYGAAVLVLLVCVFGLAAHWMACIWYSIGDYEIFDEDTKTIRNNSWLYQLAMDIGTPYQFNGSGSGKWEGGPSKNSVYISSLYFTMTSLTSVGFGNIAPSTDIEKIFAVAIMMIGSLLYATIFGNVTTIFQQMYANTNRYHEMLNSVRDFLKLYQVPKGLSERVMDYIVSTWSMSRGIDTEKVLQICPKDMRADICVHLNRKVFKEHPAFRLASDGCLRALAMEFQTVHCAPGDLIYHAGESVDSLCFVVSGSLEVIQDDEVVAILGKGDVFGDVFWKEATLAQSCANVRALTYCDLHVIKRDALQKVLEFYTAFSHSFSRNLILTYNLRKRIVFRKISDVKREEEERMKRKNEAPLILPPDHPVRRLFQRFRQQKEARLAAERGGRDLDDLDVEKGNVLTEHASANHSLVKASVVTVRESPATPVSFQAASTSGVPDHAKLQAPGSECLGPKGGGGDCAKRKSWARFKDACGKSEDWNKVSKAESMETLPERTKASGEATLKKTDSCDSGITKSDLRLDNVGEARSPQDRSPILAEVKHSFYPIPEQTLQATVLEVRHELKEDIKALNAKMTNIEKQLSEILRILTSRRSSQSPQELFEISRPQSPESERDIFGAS
In short: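 Inside-out patches from hEag1-expressing cells at room temperature. Pipette: 145 NaCl, 5 KCl, 3 CaCl2, 1 MgCl2, 10 HEPES/NaOH pH 7.4. Successive 6-s pulses at 80 mV with drug applied for 2.5 s. Current ratios to preapplication traces were fitted with a single exponential to give the block time constant.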

Kv4.2 = molecular target: T2, Kv4.2 (Homo sapiens, UniProt Q9NZV8); test: Kv4.2 channels; type: cell-based; conditions: concentrations up to 10 μM, unpublished data
T2 sequence (Q9NZV8 1-630): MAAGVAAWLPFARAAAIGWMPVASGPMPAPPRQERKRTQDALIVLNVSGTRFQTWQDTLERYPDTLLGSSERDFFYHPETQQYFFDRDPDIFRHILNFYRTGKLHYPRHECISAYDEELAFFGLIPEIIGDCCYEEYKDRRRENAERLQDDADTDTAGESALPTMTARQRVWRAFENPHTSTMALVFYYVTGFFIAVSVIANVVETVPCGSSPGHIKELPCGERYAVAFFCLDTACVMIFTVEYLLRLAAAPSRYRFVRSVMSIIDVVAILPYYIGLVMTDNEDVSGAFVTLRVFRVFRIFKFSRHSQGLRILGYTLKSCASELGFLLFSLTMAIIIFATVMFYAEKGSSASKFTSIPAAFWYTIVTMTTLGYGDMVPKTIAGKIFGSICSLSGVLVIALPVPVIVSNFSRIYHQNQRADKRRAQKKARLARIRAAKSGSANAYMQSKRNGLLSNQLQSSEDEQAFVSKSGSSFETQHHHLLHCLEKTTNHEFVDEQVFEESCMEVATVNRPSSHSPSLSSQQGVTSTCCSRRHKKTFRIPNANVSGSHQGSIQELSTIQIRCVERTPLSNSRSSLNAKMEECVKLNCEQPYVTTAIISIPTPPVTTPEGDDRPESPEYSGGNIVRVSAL

[3] = tested on: Eag-like channels 2 (hELK2); conditions: ref Becchetti et al., 2002; cited from earlier work
[4] = ref Fischer et al., 1997, 1998; cited from earlier work
[5] = tested on: IRK1 inward rectifier K^+ channels; conditions: concentrations up to 10 μM; ref Suessbrich et al., 1996; cited from earlier work
hEag1 channels [6] = molecular target: T1, hEag1 channels; test: Cell-attached patch recordings of hEag1 currents, drug in bath; type: cell-based; conditions: 140 mM external K+, 60 mV
In short: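 hEag1-expressing cells grown 24–72 h on poly-L-lysine-coated coverslips; cell-attached patches at room temperature. Bath held 140 mM K+; pipette held control external solution (160 NaCl, 2.5 KCl, 2 CaCl2, 1 MgCl2, 10 HEPES, pH 7.4) without glucose. 1-s steps to 60 mV from −70 mV were recorded before, during and after washout of bath-applied drug.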

cardiac IsK currents = conditions: concentrations up to 10 μM; ref Suessbrich et al., 1996; cited from earlier work
Kv1.1 = conditions: concentrations up to 10 μM; ref Suessbrich et al., 1996; cited from earlier work
[7] = Ionization: pKa and calculated protonated fractions; type: physicochemical
In short: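 Fractions of unprotonated, monoprotonated and diprotonated test compound were calculated from its two pKa values at pH 6.4, 7.4 and 8.4. The diprotonated percentage was 100 × [H+]2 divided by the summed-species denominator. Protonated fractions in the pH 7.4 recording solution were predicted the same way.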

cloned HERG = conditions: HEK-293 cells; ref Zhou et al., 1999; cited from earlier work

time constant of block in inside-out patches (hEag1 channels [2]; bath pH 6.0, pipette pH 7.4, 80 mV): 387 ms
reversal of block on 2-s washout during the depolarization (hEag1 channels [2]; inside-out patches): did not recover
rate of block (hEag1 channels [2]; pHint 6.4): 6.7 ± 2 s⁻¹
rate of block (hEag1 channels [2]; pHint 7.4): 2.8 ± 0.2 s⁻¹
effect on current (Kv4.2): no significant effects
block of channels in cell-attached patches by bath application (hEag1 channels [6]): blocked
Diprotonated form, percentile contribution ([7]; pH 6.4, calculated): 13.6%
Monoprotonated form, percentile contribution ([7]; pH 6.4, calculated): 85.7%
Unprotonated form, percentile contribution ([7]; pH 6.4, calculated): 0.7%
Diprotonated form, percentile contribution ([7]; pH 7.4, calculated): 1.4%
Monoprotonated form, percentile contribution ([7]; pH 7.4, calculated): 91.3%
Unprotonated form, percentile contribution ([7]; pH 7.4, calculated): 7.3%
predicted protonated fraction ([7]; pH 7.4 recording solution): 93%
Diprotonated form, percentile contribution ([7]; pH 8.4, calculated): 0.1%
Monoprotonated form, percentile contribution ([7]; pH 8.4, calculated): 55.7%
Unprotonated form, percentile contribution ([7]; pH 8.4, calculated): 44.2%
SMILES: COc1ccc(CCN2CCC(Nc3nc4ccccc4n3Cc3ccc(F)cc3)CC2)cc1 [astemizole]
effect on currents [1]: no effects
sensitivity to astemizole [3]: not sensitive
pK a1 [4]: 5.6
pK a2 [4]: 8.5
effect on current [5]: no significant effects
effect on current (cardiac IsK currents): no significant effects
effect on current (Kv1.1): no significant effects
IC50 (cloned HERG): 0.9 nM
